Reference: ChEMBL document CHEMBL1123251, “N-(cyanomethyl)- and N-(2-methoxy-1-cyanoethyl)anthracyclines and related carboxyl derivatives” (J Med Chem, 1986)
pEC50, pIC50: −log10 of the molar value.

Tests used:
[1] = Compound was evaluated for the change in Tm of isolated helical DNA in solution.; assay type: ADME
In short: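 Thermal denaturation of calf thymus DNA (5.2×10⁻⁵ M, P) with drug at 5.2×10⁻⁶ M in 0.01 M phosphate buffer pH 7, 10⁻⁵ M EDTA, 5% Me2SO. ΔTm = Tm(DNA–drug complex) − Tm(DNA).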

[2] = Percent recovery of compound at pH 2; assay type: ADME
In short: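 Drug stocks in CH3CN or EtOH were diluted 1:1 with phosphate buffer (pH 7), citrate buffer (pH 4) or 0.1 N HCl–KCl (pH 2). Solutions were held at 23 °C for 22 h, then aliquots were analysed by reversed-phase C18 HPLC eluted with 0.1 N NaH2PO4–CH3CN. Percent of drug recovered was reported.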

[3] = Percent recovery of compound at pH 4; assay type: ADME
In short: (§1)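 Drug stock in CH₃CN or EtOH was diluted 1:1 with citrate buffer (pH 4) or phosphate buffer (pH 7) and held at 23 °C for 22 h. Remaining drug was measured by reversed-phase C18 (5 μm) HPLC, eluting with 0.1 N NaH₂PO₄–CH₃CN (70:30 or 66:34, depending on compound). Result is reported as % recovery.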

[4] = Percent recovery of compound at pH 7; assay type: ADME; in short: as §1
[5] = test system: L1210; experiment: Compound was evaluated for the 50% inhibition of the incorporation of [3H]- thymidine in the DNA (inhibition of synthesis in leukemia L1210 cells); assay type: functional; conditions: Mus musculus, read-out: ED50 (the source's name)
[6] = test system: P388; experiment: Compound was evaluated for the antitumor efficacy at optimal dose 0.012 mg/kg against leukemia P388 in mice on day 1,; assay type: functional, Mus musculus
[7] = test system: P388/ADR; experiment: Compound was evaluated for the growth inhibition of P388/ADR cells.; assay type: functional, cell-based; conditions: Mus musculus
In short: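 P388/ADR, a P388 subline selected for anthracycline resistance, grown in culture and exposed to drug for 48 h. IC50 (μM) was taken for growth inhibition. Resistance index = IC50 in P388/ADR ÷ IC50 in parent P388/S cells.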

[8] = test system: L1210; experiment: Compound was evaluated for the 50% inhibition of the incorporation of [3H]uridine in the RNA (inhibition of synthesis in leukemia L1210 cells); conditions: Mus musculus, read-out: ED50 (the source's name)
[9] = Partition coefficient in octanol-phosphate buffer at pH 7.4
[10] = test system: P388/S; experiment: (§2) Compound was evaluated for the growth inhibition of P388/s cells.; assay type: functional, cell-based; conditions: Mus musculus
In short: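 Cultured P388 cells were exposed to drug for 48 h and the IC50 for growth inhibition determined.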

[11] = test system: P388; experiment: Compound was evaluated for the antitumor efficacy at optimal dose 3.1 mg/kg against leukemia P388 in mice on day 1,; assay type: functional, Mus musculus
[12] = test system: P388; experiment: Compound was evaluated for the antitumor efficacy at optimal dose 8.0 mg/kg against leukemia P388 in mice on day q4d 5, 9, 13.,; assay type: functional, Mus musculus
[13] = test system: P388/S; experiment: as §2; assay type: functional, cell-based; conditions: Mus musculus; remark: listed apart in the source
In short: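 Growth inhibition of P388/S cells (the standard screening P388 line) in culture after 48-h drug exposure; IC50 reported in μM.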

[14] = test system: P388; experiment: Compound was evaluated for the antitumor efficacy at optimal dose 7.5 mg/kg against leukemia P388 in mice on day 1,; assay type: functional, Mus musculus

SMILES | Change in Tm [1] | pEC50 [5] | pEC50 [8] | pIC50 [13] | Recovery [2] | Recovery [3] | Recovery [4] | T/C [6] | pIC50 [7] | logD [9] | pIC50 [10] | T/C [11] | T/C [12] | T/C [14]
COc1cccc2c1C(=O)c1c(O)c3c(c(O)c1C2=O)C[C@@](O)(C(=O)CO)C[C@@H]3OC1CC(N2CCOCC2C#N)C(O)C(C)O1 (stereo not given in full) | 8.7 | 8.52 | 9.28 |  | 10% | 54% | 74% | 262% | 9.52 |  |  |  |  | 
COCC(C#N)NC1CC(O[C@H]2C[C@](O)(C(=O)CO)Cc3c(O)c4c(c(O)c32)C(=O)c2c(OC)cccc2C4=O)OC(C)C1O (stereo not given in full) | 12.5 | 6.10 | 6.40 |  | 58% | 29% | 28% |  |  | 0.92 | 7.43 |  |  | 
COCC(C#N)NC1CC(O[C@H]2C[C@](O)(C(C)=O)Cc3c(O)c4c(c(O)c32)C(=O)c2c(OC)cccc2C4=O)OC(C)C1O (stereo not given in full) | 9.4 | 6.29 | 6.29 |  |  |  |  |  |  | 2.64 |  |  |  | 
CCOC(=O)CCCNC1CC(O[C@H]2C[C@](O)(C(C)=O)Cc3c(O)c4c(c(O)c32)C(=O)c2c(OC)cccc2C4=O)OC(C)C1O (stereo not given in full) | 8.4 | 5.89 | 6.43 |  |  |  |  |  |  | 2.04 |  |  |  | 
COc1cccc2c1C(=O)c1c(O)c3c(c(O)c1C2=O)C[C@@](O)(C(C)=O)C[C@@H]3OC1CC(NCC#N)C(O)C(C)O1 (stereo not given in full) | 11.7 | 5.74 | 6.09 |  |  |  |  |  |  | 2.28 |  |  |  | 
COc1cccc2c1C(=O)c1c(O)c3c(c(O)c1C2=O)C[C@@](O)(C(=O)CO)C[C@@H]3OC1CC(NCC#N)C(O)C(C)O1 (stereo not given in full) | 13.9 | 5.92 | 6.54 |  | 92% | 86% | 82% |  |  | 1.2 | 7.55 | 184% | 148% | 

Now from value to compound, other results behind:

Change in Tm [1] | pEC50 [5] | pEC50 [8] | pIC50 [13] | SMILES | Recovery [2] | Recovery [3] | Recovery [4] | T/C [6] | pIC50 [7] | logD [9] | pIC50 [10] | T/C [11] | T/C [12] | T/C [14]
2.2 | < 4.00 | 4.00 |  | COc1cccc2c1C(=O)c1c(O)c3c(c(O)c1C2=O)C[C@@](O)(C(C)=O)C[C@@H]3OC1CC(NCC(=O)O)C(O)C(C)O1 (stereo not given in full) |  |  |  |  |  | 0.43 |  |  |  | 
0 | 4.89 | 4.96 |  | CCOC(=O)CNC1CC(O[C@H]2C[C@](O)(C(C)=O)Cc3c(O)c4c(c(O)c32)C(=O)c2c(OC)cccc2C4=O)OC(C)C1O (stereo not given in full) |  |  |  |  |  |  |  |  |  | 
2.2 | 4.85 | 5.28 |  | COc1cccc2c1C(=O)c1c(O)c3c(c(O)c1C2=O)C[C@@](O)(C(C)=O)C[C@@H]3OC1CC(N(CC#N)CC(=O)[O-])C(O)C(C)O1.[Na+] (stereo not given in full) |  |  |  |  |  | 0.03 |  |  |  | 
3.5 | 5.12 | 5.77 |  | COc1cccc2c1C(=O)c1c(O)c3c(c(O)c1C2=O)C[C@@](O)(C(C)=O)C[C@@H]3OC1CC(NCC(N)=O)C(O)C(C)O1 (stereo not given in full) |  |  |  |  |  | 1.65 |  |  |  | 
 | 5.15 | 5.46 |  | CCOC(=O)CN(CC#N)C1CC(O[C@H]2C[C@](O)(C(C)=O)Cc3c(O)c4c(c(O)c32)C(=O)c2c(OC)cccc2C4=O)OC(C)C1O (stereo not given in full) |  |  |  |  |  |  |  |  |  | 
10.5 | 6.18 | 6.48 |  | COc1cccc2c1C(=O)c1c(O)c3c(c(O)c1C2=O)C[C@@](O)(C(C)=O)C[C@@H]3O[C@H]1C[C@H](N)[C@H](O)[C@H](C)O1 [DAUNORUBICIN] |  |  |  |  |  |  |  |  |  | 
12.8 | 5.80 | 6.24 | 7.17 | COc1cccc2c1C(=O)c1c(O)c3c(c(O)c1C2=O)C[C@@](O)(C(=O)CO)C[C@@H]3O[C@H]1C[C@H](N)[C@H](O)[C@H](C)O1 [DOXORUBICIN] |  |  |  |  | 5.09 |  |  |  | 160% | 252%
